pIC50, pKi: −log10 of the molar value.
Columns and labels:
[1] = system: Human immunodeficiency virus; assay: Antiviral activity against HIV with reverse transcriptase K103N/G190A double mutant assessed as inhibition of viral replication relative to wild type; type: functional
[2] = system: Human immunodeficiency virus; assay: Antiviral activity against HIV with reverse transcriptase K103N/Y181C/G190A mutant assessed as inhibition of viral replication; type: functional, organism-based; details: Human immunodeficiency virus 1
[3] = Half life in rhesus monkey at 1 mg/kg, iv; type: ADME, organism-based, Macaca mulatta; set-up: dose 1 mg/kg, route intravenous; details: in vivo
[4] = system: Human immunodeficiency virus; assay: Antiviral activity against HIV with reverse transcriptase CNDO mutant assessed as inhibition of viral replication; type: functional, organism-based; details: Human immunodeficiency virus 1
[5] = system: Human immunodeficiency virus; assay: Antiviral activity against HIV with reverse transcriptase K103N/Y181C double mutant assessed as inhibition of viral replication relative to wild type; type: functional
[6] = system: Human immunodeficiency virus; assay: Antiviral activity against HIV with reverse transcriptase K101E/G190A double mutant assessed as inhibition of viral replication relative to wild type; type: functional
[7] = Oral bioavailability in rhesus monkey at 5 mg/kg; details: in vivo
[8] = system: Human immunodeficiency virus; assay: Antiviral activity against HIV with reverse transcriptase Y181C mutant assessed as inhibition of viral replication relative to wild type; type: functional
[9] = Volume of distribution in Beagle dog at 0.5 mg/kg, iv; type: ADME, organism-based, Canis lupus familiaris; set-up: dose 0.5 mg/kg, route intravenous; details: in vivo
[10] = system: Human immunodeficiency virus; assay: Antiviral activity against HIV with reverse transcriptase Y188L mutant assessed as inhibition of viral replication; type: functional, organism-based; details: Human immunodeficiency virus 1
[11] = Oral bioavailability in Beagle dog at 1 mg/kg; type: ADME, organism-based, Canis lupus familiaris; details: in vivo
[12] = Clearance in rhesus monkey at 1 mg/kg, iv; type: ADME, organism-based, Macaca mulatta; set-up: dose 1 mg/kg, route intravenous; details: in vivo
[13] = system: Human immunodeficiency virus; assay: Antiviral activity against HIV with reverse transcriptase CNDO mutant assessed as inhibition of viral replication relative to wild type; type: functional
Rattus norvegicus = assay: AUC in Sprague-Dawley rat at 10 mg/kg, po; type: ADME, organism-based, Plasma; set-up: dose 10 mg/kg, route oral; details: in vivo
[14] = system: Human immunodeficiency virus; assay: Antiviral activity against HIV with reverse transcriptase K103N/Y181C double mutant infected in human MT2 cells assessed as inhibition of viral replication measuring p24 level after 3 days in presence of 10% fetal bovine serum; type: functional; details: Human immunodeficiency virus 1, MT2, Serum, 72 h; read-out: CIC95
In short: (§1)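 Multiple-cycle replication (Spread) assay in MT2 cells with H9IIIB-background mutant virus. Cells were infected overnight at moi ≈ 0.01 without compound, washed, then cultured 3 days across a range of compound concentrations in medium with 10% FBS. p24 was measured in supernatants. CIC95 is the lowest concentration inhibiting replication by ≥95%, reported as the geometric mean of ≥2 determinations.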

[15] = system: Human immunodeficiency virus; assay: Antiviral activity against HIV with reverse transcriptase G190A mutant assessed as inhibition of viral replication relative to wild type; type: functional
[16] = system: Human immunodeficiency virus; assay: Antiviral activity against HIV with reverse transcriptase Y181C mutant infected in human MT2 cells assessed as inhibition of viral replication measuring p24 level after 3 days in presence of 10% fetal bovine serum; type: functional; details: Human immunodeficiency virus 1, MT2, Serum, 72 h; read-out: CIC95; in short: as §1
[17] = system: Human immunodeficiency virus; assay: Antiviral activity against wild type HIV H9-3B infected in human MT2 cells assessed as inhibition of viral replication measuring p24 level after 3 days in presence of 10% fetal bovine serum; type: functional; details: Human immunodeficiency virus 1, MT2, Serum; read-out: CIC95
In short: (§2)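 Multiple-cycle spread assay in MT2 cells with wild-type H9IIIB virus. Cells were infected overnight at moi ≈ 0.01 without compound, washed, then cultured 3 days across varying compound concentrations in RPMI 1640 with 10% FBS or 50% NHS. p24 was measured in supernatants. CIC95 is the lowest concentration inhibiting replication ≥95%, as the geometric mean of ≥2 determinations.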

[18] = Inhibition of RNA-dependent DNA polymerase activity of wild type HIV reverse transcriptase assessed as BrdU incorporation by standard ECL assay; set-up: species or system Human immunodeficiency virus
In short: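 Purified recombinant wild-type RT polymerase activity was measured using a 500-nt heteropolymeric RNA template and a biotinylated DNA primer. BrdU incorporation was detected with a ruthenylated anti-BrdU antibody by electrochemiluminescence. Ki is the geometric mean of at least two determinations, each within 25% of the mean.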

[19] = system: Human immunodeficiency virus; assay: Antiviral activity against HIV with reverse transcriptase L100I mutant assessed as inhibition of viral replication; type: functional, organism-based; details: Human immunodeficiency virus 1
[20] = Half life in Beagle dog at 0.5 mg/kg, iv; type: ADME, organism-based, Canis lupus familiaris; set-up: dose 0.5 mg/kg, route intravenous; details: in vivo
[21] = system: Human immunodeficiency virus; assay: Antiviral activity against HIV with reverse transcriptase K103N mutant infected in human MT2 cells assessed as inhibition of viral replication measuring p24 level after 3 days in presence of 10% fetal bovine serum; type: functional; details: Human immunodeficiency virus 1, MT2, Serum, 72 h; read-out: CIC95; in short: as §1
[22] = system: Human immunodeficiency virus; assay: Antiviral activity against HIV with reverse transcriptase K103N mutant assessed as inhibition of viral replication; type: functional, organism-based; details: Human immunodeficiency virus 1
[23] = system: Human immunodeficiency virus; assay: Antiviral activity against HIV with reverse transcriptase K101E/Y181C/G190A mutant assessed as inhibition of viral replication relative to wild type; type: functional
[24] = Clearance in Sprague-Dawley rat at 2 mg/kg, iv; type: ADME, organism-based; set-up: dose 2 mg/kg, route intravenous; details: in vivo
[25] = system: Human immunodeficiency virus; assay: Antiviral activity against HIV with reverse transcriptase K103N/G190A double mutant assessed as inhibition of viral replication; type: functional, organism-based; details: Human immunodeficiency virus 1
[26] = system: Human immunodeficiency virus; assay: Antiviral activity against HIV with reverse transcriptase MDRC4 mutant assessed as inhibition of viral replication; type: functional, organism-based; details: Human immunodeficiency virus 1
[27] = system: Human immunodeficiency virus; assay: Antiviral activity against HIV with reverse transcriptase K103N mutant assessed as inhibition of viral replication relative to wild type; type: functional
[28] = system: Human immunodeficiency virus; assay: Antiviral activity against HIV with reverse transcriptase K101E/G190A double mutant assessed as inhibition of viral replication; type: functional, organism-based; details: Human immunodeficiency virus 1
[29] = system: Human immunodeficiency virus; assay: Antiviral activity against HIV with reverse transcriptase L100I/K103N double mutant assessed as inhibition of viral replication relative to wild type; type: functional
[30] = system: Human immunodeficiency virus; assay: Antiviral activity against HIV with reverse transcriptase Y181C/G190A double mutant assessed as inhibition of viral replication relative to wild type; type: functional
[31] = system: Human immunodeficiency virus; assay: Antiviral activity against HIV with reverse transcriptase V106A/G190A/F227L mutant assessed as inhibition of viral replication; type: functional, organism-based; details: Human immunodeficiency virus 1
[32] = system: Human immunodeficiency virus; assay: Antiviral activity against HIV with reverse transcriptase V106A/G190A/F227L mutant assessed as inhibition of viral replication relative to wild type; type: functional
[33] = system: Human immunodeficiency virus; assay: Antiviral activity against HIV with reverse transcriptase G190S mutant assessed as inhibition of viral replication; type: functional, organism-based; details: Human immunodeficiency virus 1
[34] = Volume of distribution in Sprague-Dawley rat at 2 mg/kg, iv; type: ADME, organism-based; set-up: dose 2 mg/kg, route intravenous; details: in vivo
[35] = Half life in Sprague-Dawley rat at 2 mg/kg, iv; type: ADME, organism-based; set-up: dose 2 mg/kg, route intravenous; details: in vivo
[36] = system: Human immunodeficiency virus; assay: Antiviral activity against HIV with reverse transcriptase MDRC4 mutant assessed as inhibition of viral replication relative to wild type; type: functional
[37] = system: Human immunodeficiency virus; assay: Antiviral activity against HIV with reverse transcriptase L100I/K103N double mutant assessed as inhibition of viral replication; type: functional, organism-based; details: Human immunodeficiency virus 1
[38] = Volume of distribution in rhesus monkey at 1 mg/kg, iv; type: ADME, organism-based, Macaca mulatta; set-up: dose 1 mg/kg, route intravenous; details: in vivo
Rhesus monkey = assay: AUC in rhesus monkey at 5 mg/kg, po; type: ADME, organism-based, Macaca mulatta, Plasma; set-up: dose 5 mg/kg, route oral; details: in vivo
[39] = system: Human immunodeficiency virus; assay: Antiviral activity against HIV with reverse transcriptase K101E/Y181C/G190A mutant assessed as inhibition of viral replication; type: functional, organism-based; details: Human immunodeficiency virus 1
[40] = system: Human immunodeficiency virus; assay: Antiviral activity against HIV with reverse transcriptase G190S mutant assessed as inhibition of viral replication relative to wild type; type: functional
Canis familiaris = assay: AUC in Beagle dog at 1 mg/kg, po; type: ADME, organism-based, Canis lupus familiaris, Plasma; set-up: dose 1 mg/kg, route oral; details: in vivo
[41] = system: Human immunodeficiency virus; assay: Antiviral activity against HIV with reverse transcriptase L100I mutant assessed as inhibition of viral replication relative to wild type; type: functional
[42] = system: Human immunodeficiency virus; assay: Antiviral activity against wild type HIV H9-3B infected in human MT2 cells assessed as inhibition of viral replication measuring p24 level after 3 days in presence of 50% normal human serum; type: functional; details: Human immunodeficiency virus 1, H9-3B, 72 h, read-out: CIC95; in short: as §2
[43] = system: Human immunodeficiency virus; assay: Antiviral activity against HIV with reverse transcriptase K103N/P225H double mutant assessed as inhibition of viral replication relative to wild type; type: functional
[44] = system: Human immunodeficiency virus; assay: Antiviral activity against HIV with reverse transcriptase K103N/Y181C/G190A mutant assessed as inhibition of viral replication relative to wild type; type: functional
[45] = system: Human immunodeficiency virus; assay: Antiviral activity against HIV with reverse transcriptase Y181C/G190A double mutant assessed as inhibition of viral replication; type: functional, organism-based; details: Human immunodeficiency virus 1
[46] = system: Human immunodeficiency virus; assay: Antiviral activity against HIV with reverse transcriptase K103N/Y181C double mutant assessed as inhibition of viral replication; type: functional, organism-based; details: Human immunodeficiency virus 1
[47] = system: Human immunodeficiency virus; assay: Antiviral activity against HIV with reverse transcriptase Y181C mutant assessed as inhibition of viral replication; type: functional, organism-based; details: Human immunodeficiency virus 1
[48] = Clearance in Beagle dog at 0.5 mg/kg, iv; type: ADME, organism-based, Canis lupus familiaris; set-up: dose 0.5 mg/kg, route intravenous; details: in vivo
[49] = system: Human immunodeficiency virus; assay: Antiviral activity against HIV with reverse transcriptase K103N/P225H double mutant assessed as inhibition of viral replication; type: functional, organism-based; details: Human immunodeficiency virus 1
[50] = system: Human immunodeficiency virus; assay: Antiviral activity against HIV with reverse transcriptase Y188L mutant assessed as inhibition of viral replication relative to wild type; type: functional
[51] = system: Human immunodeficiency virus; assay: Antiviral activity against HIV with reverse transcriptase G190A mutant assessed as inhibition of viral replication; type: functional, organism-based; details: Human immunodeficiency virus 1

N#Cc1cc(Cl)cc(Oc2cc(OCc3n[nH]c4nc(N)ccc34)ccc2Cl)c1
fold change (FC) [1]: 5.14 | pIC50 [2]: 6.96 | half-life [3]: 2.1 h | pIC50 [4]: 8.85 | fold change (FC) [5]: 55.5 | fold change (FC) [6]: 4.93 | bioavailability [7]: 1% | fold change (FC) [8]: 3.43 | Vd [9]: 1.7 L/kg | pIC50 [10]: 6.06 | bioavailability [11]: 47% | clearance [12]: 16 mL/min/kg | fold change (FC) [13]: 1 | AUC (Rattus norvegicus): 23 µM | IC95 [14]: 101 nM | fold change (FC) [15]: 2.07 | IC95 [16]: 27 nM | IC95 [17]: 5 nM | pKi [18]: 9.70 | pIC50 [19]: 8.89 | half-life [20]: 3.9 h | IC95 [21]: 11 nM | pIC50 [22]: 8.59 | fold change (FC) [23]: 21.07 | clearance [24]: 9 mL/min/kg | pIC50 [25]: 8.14 | pIC50 [26]: 8.05 | fold change (FC) [27]: 1.86 | pIC50 [28]: 8.16 | fold change (FC) [29]: 24.86 | fold change (FC) [30]: 8.29 | pIC50 [31]: < 6.00 | fold change (FC) [32]: >714 | pIC50 [33]: 7.91 | Vd [34]: 2 L/kg | half-life [35]: 3.5 h | fold change (FC) [36]: 6.43 | pIC50 [37]: 7.46 | Vd [38]: 1.9 L/kg | AUC (Rhesus monkey): 0.3 µM | pIC50 [39]: 7.53 | fold change (FC) [40]: 8.79 | AUC (Canis familiaris): 31 µM | fold change (FC) [41]: 0.93 | IC95 [42]: 26 nM | fold change (FC) [43]: 1.57 | fold change (FC) [44]: 78.93 | pIC50 [45]: 7.94 | pIC50 [46]: 7.11 | pIC50 [47]: 8.32 | clearance [48]: 5.8 mL/min/kg | pIC50 [49]: 8.66 | fold change (FC) [50]: 629.07 | pIC50 [51]: 8.54

Source: ChEMBL document CHEMBL1156144, “Biaryl ethers as novel non-nucleoside reverse transcriptase inhibitors with improved potency against key mutant viruses” (J Med Chem, 2009)
